# Measured values: ChEMBL document CHEMBL3616442, “Unconventional Knoevenagel-type indoles: Synthesis and cell-based studies for the identification of pro-apoptotic agents” (Eur J Med Chem, 2015)
# Experiments:
# MT4 = experiment: Antiproliferative activity against human MT4 cells after 96 hrs by MTT assay; type: functional, cell-based; settings: MT4, 96 h
# Summary of the method: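 Exponentially growing MT-4 cells (CD4+ human T-cells carrying integrated HTLV-1 genome), seeded at 1×10^5 cells/mL in RPMI-1640 with 10% FCS and antibiotics. Serial dilutions of compound (DMSO stock 100 mM, diluted in medium), 37 °C, 5% CO₂, 96 h. Viability read by MTT. 50% inhibition versus untreated controls by linear regression. Mean ± SD of three independent determinations.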
# HL-60(TB) = experiment: Growth inhibition of human HL-60(TB) cells after 48 hrs by sulforhodamine B assay; type: functional; settings: HL-60, 48 h
# Summary of the method: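 NCI 60-cell-line screen, HL-60(TB) included. Compound given at five 10-fold dilutions from 10^-4 to 10^-8 M. Cells exposed for the last 48 h of a 72 h incubation. Growth or viability estimated by sulforhodamine B protein assay. GI50 is the concentration giving 50% growth inhibition. Values outside the tested range are reported as greater or less than the highest or lowest concentration.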
# K562 = experiment: Growth inhibition of human K562 cells after 48 hrs by sulforhodamine B assay; type: functional; settings: K562, 48 h
# Summary of the method: (§1)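 NCI 60-cell-line screen. Compounds tested at five 10-fold dilutions from 10^-4 to 10^-8 M. Cells exposed for the last 48 h of a 72 h incubation, growth estimated by sulforhodamine B protein assay. GI50 is the concentration giving 50% growth inhibition. Values beyond the tested range are expressed as greater or lesser than the extreme concentration.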
# [1] = Growth inhibition of human RPMI8226 cells after 48 hrs by sulforhodamine B assay; type: functional; settings: RPMI-8226, 48 h
# SR = experiment: Growth inhibition of human SR cells after 48 hrs by sulforhodamine B assay; type: functional
# A549 = experiment: Growth inhibition of human A549 cells after 48 hrs by sulforhodamine B assay; type: functional; settings: A549, 48 h; summary of the method: as §1
# [2] = Growth inhibition of human EKVX cells after 48 hrs by sulforhodamine B assay; type: functional; summary of the method: as §1
# [3] = Growth inhibition of human HOP92 cells after 48 hrs by sulforhodamine B assay; type: functional; settings: HOP-92, 48 h; summary of the method: as §1
# NCI-H23 = experiment: Growth inhibition of human NCI-H23 cells after 48 hrs by sulforhodamine B assay; type: functional; settings: NCI-H23, 48 h; summary of the method: as §1
# NCI-H460 = experiment: Growth inhibition of human NCI-H460 cells after 48 hrs by sulforhodamine B assay; type: functional; settings: NCI-H460, 48 h; summary of the method: as §1
# NCI-H522 = experiment: Growth inhibition of human NCI-H522 cells after 48 hrs by sulforhodamine B assay; type: functional; settings: NCI-H522, 48 h; summary of the method: as §1
# [4] = Growth inhibition of human COLO205 cells after 48 hrs by sulforhodamine B assay; type: functional; settings: COLO 205, 48 h; summary of the method: as §1
# HCT-116 = experiment: Growth inhibition of human HCT116 cells after 48 hrs by sulforhodamine B assay; type: functional; settings: HCT-116, 48 h; summary of the method: as §1
# KM12 = experiment: Growth inhibition of human KM12 cells after 48 hrs by sulforhodamine B assay; type: functional; settings: KM12, 48 h; summary of the method: as §1
# [5] = Growth inhibition of human SF295 cells after 48 hrs by sulforhodamine B assay; type: functional; settings: SF-295, 48 h
# SNB-75 = experiment: Growth inhibition of human SNB75 cells after 48 hrs by sulforhodamine B assay; type: functional; settings: SNB-75, 48 h
# U-251 = experiment: Growth inhibition of human U251 cells after 48 hrs by sulforhodamine B assay; type: functional; settings: U-251, 48 h
# [6] = Growth inhibition of human LOXIMVI cells after 48 hrs by sulforhodamine B assay; type: functional; settings: LOX IMVI; summary of the method: as §1
# M14 = experiment: Growth inhibition of human M14 cells after 48 hrs by sulforhodamine B assay; type: functional; settings: M14, 48 h; summary of the method: as §1
# MDA-MB-435 = experiment: Growth inhibition of human MDA-MB-435 cells after 48 hrs by sulforhodamine B assay; type: functional; settings: MDA-MB-435, 48 h; summary of the method: as §1
# SK-MEL-5 = experiment: Growth inhibition of human SK-MEL-5 cells after 48 hrs by sulforhodamine B assay; type: functional; settings: SK-MEL-5, 48 h
# UACC-62 = experiment: Growth inhibition of human UACC62 cells after 48 hrs by sulforhodamine B assay; type: functional; settings: UACC-62, 48 h
# OVCAR-4 = experiment: Growth inhibition of human OVCAR4 cells after 48 hrs by sulforhodamine B assay; type: functional; settings: OVCAR-4, 48 h; summary of the method: as §1
# SK-OV-3 = experiment: Growth inhibition of human SKOV3 cells after 48 hrs by sulforhodamine B assay; type: functional; settings: SK-OV-3, 48 h
# ACHN = experiment: Growth inhibition of human ACHN cells after 48 hrs by sulforhodamine B assay; type: functional; summary of the method: as §1
# CAKI-1 = experiment: Growth inhibition of human CAKI-1 cells after 48 hrs by sulforhodamine B assay; type: functional; settings: CAKI-1, 48 h; summary of the method: as §1
# [7] = Growth inhibition of human RXF393 cells after 48 hrs by sulforhodamine B assay; type: functional; settings: RXF 393, 48 h
# PC-3 = experiment: Growth inhibition of human PC3 cells after 48 hrs by sulforhodamine B assay; type: functional; settings: PC-3, 48 h
# MCF7 = experiment: Growth inhibition of human MCF7 cells after 48 hrs by sulforhodamine B assay; type: functional; settings: MCF7, 48 h; summary of the method: as §1
# [8] = Growth inhibition of human Hs 578T cells after 48 hrs by sulforhodamine B assay; type: functional; summary of the method: as §1
# T47D = experiment: Growth inhibition of human T47D cells after 48 hrs by sulforhodamine B assay; type: functional
# MDA-MB-468 = experiment: Growth inhibition of human MDA-MB-468 cells after 48 hrs by sulforhodamine B assay; type: functional; settings: MDA-MB-468, 48 h; summary of the method: as §1
# CCRF-CEM = experiment: Growth inhibition of human CCRF-CEM cells after 48 hrs by sulforhodamine B assay; type: functional; summary of the method: as §1
# HOP-62 = experiment: Growth inhibition of human HOP62 cells after 48 hrs by sulforhodamine B assay; type: functional; settings: HOP-62, 48 h; summary of the method: as §1
# NCI-H226 = experiment: Growth inhibition of human NCI-H226 cells after 48 hrs by sulforhodamine B assay; type: functional; settings: NCI-H226, 48 h; summary of the method: as §1
# NCI-H322M = experiment: Growth inhibition of human NCI-H322M cells after 48 hrs by sulforhodamine B assay; type: functional; summary of the method: as §1
# [9] = Growth inhibition of human HCC2998 cells after 48 hrs by sulforhodamine B assay; type: functional; settings: HCC 2998, 48 h; summary of the method: as §1
# HCT-15 = experiment: Growth inhibition of human HCT15 cells after 48 hrs by sulforhodamine B assay; type: functional; settings: HCT-15, 48 h; summary of the method: as §1
# HT-29 = experiment: Growth inhibition of human HT-29 cells after 48 hrs by sulforhodamine B assay; type: functional; settings: HT-29, 48 h; summary of the method: as §1
# SW-620 = experiment: Growth inhibition of human SW620 cells after 48 hrs by sulforhodamine B assay; type: functional; settings: SW-620, 48 h
# SF-268 = experiment: Growth inhibition of human SF268 cells after 48 hrs by sulforhodamine B assay; type: functional; settings: SF-268, 48 h
# [10] = Growth inhibition of human SF539 cells after 48 hrs by sulforhodamine B assay; type: functional; settings: SF-539, 48 h
# SNB-19 = experiment: Growth inhibition of human SNB19 cells after 48 hrs by sulforhodamine B assay; type: functional; settings: SNB-19, 48 h
# Malme-3M = experiment: Growth inhibition of human MALME-3M cells after 48 hrs by sulforhodamine B assay; type: functional; summary of the method: as §1
# SK-MEL-2 = experiment: Growth inhibition of human SK-MEL-2 cells after 48 hrs by sulforhodamine B assay; type: functional; settings: SK-MEL-2, 48 h
# SK-MEL-28 = experiment: Growth inhibition of human SK-MEL-28 cells after 48 hrs by sulforhodamine B assay; type: functional; settings: SK-MEL-28, 48 h
# UACC-257 = experiment: Growth inhibition of human UACC257 cells after 48 hrs by sulforhodamine B assay; type: functional; settings: UACC-257, 48 h
# IGROV-1 = experiment: Growth inhibition of human IGROV1 cells after 48 hrs by sulforhodamine B assay; type: functional; settings: IGROV-1, 48 h; summary of the method: as §1
# OVCAR-3 = experiment: Growth inhibition of human OVCAR3 cells after 48 hrs by sulforhodamine B assay; type: functional; settings: OVCAR-3, 48 h; summary of the method: as §1
# OVCAR-8 = experiment: Growth inhibition of human OVCAR8 cells after 48 hrs by sulforhodamine B assay; type: functional; settings: OVCAR-8, 48 h
# [11] = Growth inhibition of human NCI-ADR-RES cells after 48 hrs by sulforhodamine B assay; type: functional; summary of the method: as §1
# 786-0 = experiment: Growth inhibition of human 786-0 cells after 48 hrs by sulforhodamine B assay; type: functional; settings: 786-0, 48 h; summary of the method: as §1
# A498 = experiment: Growth inhibition of human A498 cells after 48 hrs by sulforhodamine B assay; type: functional; settings: A498, 48 h; summary of the method: as §1
# SN12C = experiment: Growth inhibition of human SN12C cells after 48 hrs by sulforhodamine B assay; type: functional
# TK-10 = experiment: Growth inhibition of human TK10 cells after 48 hrs by sulforhodamine B assay; type: functional; settings: TK-10, 48 h
# UO-31 = experiment: Growth inhibition of human UO31 cells after 48 hrs by sulforhodamine B assay; type: functional; settings: UO-31, 48 h
# DU-145 = experiment: Growth inhibition of human DU145 cells after 48 hrs by sulforhodamine B assay; type: functional; settings: DU-145, 48 h; summary of the method: as §1
# MDA-MB-231 = experiment: Growth inhibition of human MDA-MB-231 cells after 48 hrs by sulforhodamine B assay; type: functional; settings: MDA-MB-231, 48 h; summary of the method: as §1
# [12] = Growth inhibition of human BT549 cells after 48 hrs by sulforhodamine B assay; type: functional; settings: BT-549, 48 h; summary of the method: as §1
smiles,measurement,setting,value
O=C(/C(=C\c1c(-c2ccccc2)[nH]c2ccccc12)S(=O)(=O)c1ccccc1)c1ccccc1,EC50,MT4,3 µM
same,GI50,HL-60(TB),5 µM
same,GI50,K562,6.5 µM
same,GI50,[1],7.6 µM
same,GI50,SR,9.9 µM
same,GI50,A549,35 µM
same,GI50,[2],4.6 µM
same,GI50,[3],5 µM
same,GI50,NCI-H23,9.6 µM
same,GI50,NCI-H460,5.9 µM
same,GI50,NCI-H522,91.8 µM
same,GI50,[4],7.8 µM
same,GI50,HCT-116,4.9 µM
same,GI50,KM12,5.1 µM
same,GI50,[5],3.5 µM
same,GI50,SNB-75,10.1 µM
same,GI50,U-251,8.6 µM
same,GI50,[6],74.7 µM
same,GI50,M14,15.6 µM
same,GI50,MDA-MB-435,3.9 µM
same,GI50,SK-MEL-5,9 µM
same,GI50,UACC-62,9 µM
same,GI50,OVCAR-4,6.6 µM
same,GI50,SK-OV-3,7.6 µM
same,GI50,ACHN,6.7 µM
same,GI50,CAKI-1,3.1 µM
same,GI50,[7],97.1 µM
same,GI50,PC-3,5 µM
same,GI50,MCF7,5 µM
same,GI50,[8],39.5 µM
same,GI50,T47D,3.4 µM
same,GI50,MDA-MB-468,4.2 µM
N#C/C(=C\c1c(-c2ccccc2)[nH]c2ccccc12)C(=O)c1ccccc1,EC50,MT4,0.5 µM
same,GI50,CCRF-CEM,7.3 µM
same,GI50,[1],2.4 µM
same,GI50,A549,7.6 µM
same,GI50,[2],10 µM
same,GI50,HOP-62,16.3 µM
same,GI50,[3],4.5 µM
same,GI50,NCI-H226,6.8 µM
same,GI50,NCI-H23,16 µM
same,GI50,NCI-H322M,3.8 µM
same,GI50,NCI-H460,4.5 µM
same,GI50,NCI-H522,4 µM
same,GI50,[4],5 µM
same,GI50,[9],14.5 µM
same,GI50,HCT-116,5.3 µM
same,GI50,HCT-15,3.5 µM
same,GI50,HT-29,3.4 µM
same,GI50,KM12,2 µM
same,GI50,SW-620,3 µM
same,GI50,SF-268,5.7 µM
same,GI50,[5],3 µM
same,GI50,[10],6 µM
same,GI50,SNB-19,16.8 µM
same,GI50,SNB-75,3.2 µM
same,GI50,U-251,4.7 µM
same,GI50,[6],7.4 µM
same,GI50,Malme-3M,12.3 µM
same,GI50,M14,4.8 µM
same,GI50,MDA-MB-435,0.37 µM
same,GI50,SK-MEL-2,35.2 µM
same,GI50,SK-MEL-28,12 µM
same,GI50,UACC-257,10.9 µM
same,GI50,UACC-62,3.6 µM
same,GI50,IGROV-1,2.5 µM
same,GI50,OVCAR-3,2.4 µM
same,GI50,OVCAR-4,65.3 µM
same,GI50,OVCAR-8,2.2 µM
same,GI50,[11],3.1 µM
same,GI50,SK-OV-3,15.2 µM
same,GI50,786-0,16.5 µM
same,GI50,A498,15.3 µM
same,GI50,ACHN,7.2 µM
same,GI50,CAKI-1,2.5 µM
same,GI50,[7],9.6 µM
same,GI50,SN12C,5.7 µM
same,GI50,TK-10,11.1 µM
same,GI50,UO-31,30.5 µM
same,GI50,PC-3,3.5 µM
same,GI50,DU-145,5.2 µM
same,GI50,MCF7,4 µM
same,GI50,MDA-MB-231,13.2 µM
same,GI50,[8],6.3 µM
same,GI50,[12],3 µM
same,GI50,T47D,5.3 µM
same,GI50,MDA-MB-468,5.6 µM
